In ChEMBL document CHEMBL1140332, “Design, synthesis, and enzymatic evaluation of N1-acyloxyalkyl- and N1-oxazolidin-2,4-dion-5-yl-substituted beta-lactams as novel inhibitors of human leukocyte elastase” (J Med Chem, 2005):
Activity calls are given as the source filed them. The rule behind the calls is not given here.

What was measured:
[1] = biological target: T1, Neutrophil elastase (Homo sapiens) (UniProt P08246); test: Second order rate constant for inhibition of Human leukocyte elastase (minor diastereomeric pair of enantiomer)
T1 sequence (whole entry): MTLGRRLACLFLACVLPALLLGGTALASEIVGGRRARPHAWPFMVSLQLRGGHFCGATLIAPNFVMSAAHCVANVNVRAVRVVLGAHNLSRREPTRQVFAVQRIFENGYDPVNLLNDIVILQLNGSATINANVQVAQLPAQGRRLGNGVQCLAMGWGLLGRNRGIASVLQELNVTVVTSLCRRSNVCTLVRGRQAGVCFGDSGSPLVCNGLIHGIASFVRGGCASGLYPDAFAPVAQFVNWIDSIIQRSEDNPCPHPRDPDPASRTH
Method in brief: (§1)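 Human leukocyte elastase (20 μM stock in pH 5.0 acetate buffer) incubated with inhibitor added from DMSO stock in 0.1 M HEPES pH 7.2, 25 °C. Aliquots withdrawn at intervals are diluted into HEPES containing MeO-Suc-Ala-Ala-Pro-Val-p-NA, and initial rates are followed at 410 nm over 60 s against control incubations. k_obs comes from plots of v/v0 versus time (Kitz–Wilson incubation method).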

[2] = biological target: T1, Neutrophil elastase (Homo sapiens); test: Second order rate constant for inhibition of Human leukocyte elastase (major diastereomeric pair of enantiomer); method in brief: as §1
[3] = biological target: T1, Neutrophil elastase (Homo sapiens); test: Second order rate constant for inhibition of Human leukocyte elastase (major diastereomeric 2 pairs of enantiomer); method in brief: as §1
[4] = biological target: T1, Neutrophil elastase (Homo sapiens); test: Second order rate constant for inhibition of Human leukocyte elastase (minor diastereomeric pair of enantiomer); NI=no inhibition; method in brief: as §1

Question: With CCC1(CC)C(=O)N(C2OC(=O)N(Cc3ccccc3)C2=O)C1S(=O)(=O)c1ccccc1 (stereo unspecified) as the compound, how does the k obs / 1 [1] read?
Answer: 51 1/M 1/s

Question: And the k obs / 1 [2]?
Answer: 68.5 1/M 1/s

Question: How did the k obs / 1 [2] turn out when CCC1(CC)C(=O)N(COC(=O)Nc2ccc(OC)cc2)C1S(=O)(=O)c1ccccc1 (stereo unspecified) was run?
Answer: 100 1/M 1/s

Question: For CCC1(CC)C(=O)N(C2OC(=O)N(c3ccc(C)cc3)C2=O)C1Sc1nc2ccccc2o1 (stereo unspecified), which k obs / 1 [3] is on record?
Answer: 80 1/M 1/s

Question: CCC1(CC)CN(C2OC(=O)N(Cc3ccccc3)C2=O)C1=O (stereo unspecified) was tested. Which k obs / 1 [2] did it give?
Answer: 23.9 1/M 1/s

Question: For CCOC(=O)C(OC(=O)c1ccc(OC)cc1)N1CC(CC)(CC)C1=O (stereo unspecified), which k obs / 1 [2] is on record?
Answer: 10.7 1/M 1/s

Question: CCC1(CC)C(=O)N(C2OC(=O)N(C(=O)[n+]3ccc(OC)cc3)C2=O)C1S(=O)(=O)c1ccccc1 (stereo unspecified) was tested. Which k obs / 1 [1] did it give?
Answer: 49.7 1/M 1/s

Question: What about the k obs / 1 [2] of the same compound?
Answer: 43.2 1/M 1/s

Question: What does the source list for CCOC(=O)C(OC(=O)NC(=O)[n+]1ccccc1C(=O)OC)N1C(=O)C(CC)(CC)C1S(=O)(=O)c1ccccc1 (stereo unspecified)?
Answer: k obs / 1 [4]: inactive; k obs / 1 [2]: 26.6 1/M 1/s

Question: CCC1(CC)C(=O)N(C2OC(=O)N(Cc3ccccc3)C2=O)C1Oc1ccccc1 (stereo unspecified) was tested. Which k obs / 1 [1] did it give?
Answer: 144 1/M 1/s

Question: What about the k obs / 1 [2] of the same compound?
Answer: 115 1/M 1/s

Question: Which k obs / 1 [2] does the source give for CCC1(CC)C(=O)N(C(=O)NCc2ccccc2)C1Oc1ccc(C(=O)O)cc1 (stereo unspecified) here?
Answer: 1500 1/M 1/s

Question: Which k obs / 1 [3] does the source give for CCOC(=O)C(OC(=O)c1ccc(OC)cc1)N1C(=O)C(CC)(CC)C1S(=O)(=O)c1ccccc1 (stereo unspecified) here?
Answer: 24.4 1/M 1/s

Question: How did the k obs / 1 [2] turn out when CCOC(=O)C(OC(=O)c1ccc(OC)cc1)N1C(=O)C(CC)(CC)C1Sc1nc2ccccc2o1 (stereo unspecified) was run?
Answer: 12.9 1/M 1/s

Question: With CCOC(=O)C(OC(=O)NCc1ccccc1)N1C(=O)C(CC)(CC)C1Oc1ccccc1 (stereo unspecified) as the compound, how does the k obs / 1 [2] read?
Answer: 38.2 1/M 1/s
